Measurements from ChEMBL document CHEMBL3351397, “Synthesis and bioactivity of novel amino-pyrazolopyridines” (Eur J Med Chem, 2014).
Active and inactive are the calls of the source. The rule behind the calls is not given here.

How the values were obtained:
[1] = system: K562; test: Cytotoxicity against human K562 cells after 24 to 72 hrs by CellTiter-Glo luminescent cell viability assay; format: functional, cell-based
Method in brief: (§1)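 K562 cells were grown in RPMI with 10% FCS and 1% antibiotic-antimycotic at 37 °C, 5% CO2. Cells were exposed to a range of concentrations for 24 and 72 h and metabolic activity was read. Data were normalized to untreated control as % viable cells, mean ± SD of three determinations, with IC50 derived from dose-response curves.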

[2] = system: PBMC; test: Cytotoxicity against human PBMCs after 24 to 72 hrs by CellTiter-Glo luminescent cell viability assay; format: cell-based; conditions: for Activity: human, pbmc
Method in brief: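 PBMCs from healthy donors were isolated by Ficoll centrifugation (400 g, 20 min) of blood diluted 1:1 in RPMI, then washed 2–3 times. Cells rested 24 h at 37 °C, 5% CO2 before dosing. They were then treated as for K562: 40 µM screen and dose-response at 24 and 72 h, % viable versus control, mean ± SD of three determinations.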

[3] = system: K562; test: Cytotoxicity against human K562 cells at 40 uM assessed as reduction in cell viability after 72 hrs by CellTiter-Glo luminescent assay relative to control; format: functional
Method in brief: (§2)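 K562 cells in RPMI/10% FCS at 37 °C, 5% CO2 were exposed to a single 40 µM concentration for 24 or 72 h. Metabolic activity was normalized to untreated control as % viable cells, mean ± SD of three determinations. Etoposide served as positive control.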

[4] = system: K562; test: Induction of apoptosis in human K562 cells at 40 uM after 72 hrs using Hoechst 33342 by fluorescence microscopy; format: functional, cell-based
Method in brief: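 K562 cells were treated 72 h at 40 µM, then stained with Hoechst 33342 for 15 min at 37 °C. Nuclear morphology, scored as condensed nuclei, was examined by fluorescence microscopy. Etoposide served as positive control.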

[5] = system: Jurkat; test: Induction of apoptosis in human Jurkat cells assessed as induction of caspase 3/7 activity at 40 uM after 48 hrs by luminescent assay relative to untreated control; format: functional
Method in brief: (§3)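 Cells at 3 × 10⁵/mL were treated with test compounds at 40 µM for 8, 24 or 48 h. Culture was then mixed 1:1 with Caspase-Glo 3/7 reagent and incubated 1 h at room temperature; the reagent lyses cells, caspase cleaves the substrate and luciferase gives luminescence. Results are fold change versus untreated cells.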

[6] = system: U-937; test: Induction of apoptosis in human U937 cells assessed as induction of caspase 3/7 activity at 40 uM after 8 hrs by luminescent assay relative to untreated control; format: functional; method in brief: as §3
[7] = system: K562; test: Induction of apoptosis in human K562 cells assessed as induction of caspase 3/7 activity at 40 uM after 8 to 48 hrs by luminescent assay relative to untreated control in presence of 50 uM z-VAD; format: functional, cell-based
Method in brief: (§4)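 Caspase-Glo 3/7 readout at 3 × 10⁵ cells/mL. Cells were pretreated 1 h with the pan-caspase inhibitor Z-VAD(OMe)-FMK, then exposed to compounds at 40 µM for 8, 24 and 48 h. Culture was mixed 1:1 with reagent for 1 h at room temperature; luminescence is expressed as fold change over untreated cells.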

[8] = system: Jurkat; test: Induction of apoptosis in human Jurkat cells assessed as induction of caspase 3/7 activity at 40 uM after 8 to 48 hrs by luminescent assay relative to untreated control in presence of 50 uM z-VAD; format: functional, cell-based; method in brief: as §4
[9] = system: U-937; test: Induction of apoptosis in human U937 cells assessed as induction of caspase 3/7 activity at 40 uM after 8 to 48 hrs by luminescent assay relative to untreated control in presence of 50 uM z-VAD; format: functional, cell-based; method in brief: as §4
[10] = system: K562; test: Induction of apoptosis in human K562 cells assessed as induction of caspase 3/7 activity at 40 uM after 8 hrs by luminescent assay relative to untreated control; format: functional; method in brief: as §3
[11] = system: K562; test: Induction of apoptosis in human K562 cells assessed as induction of caspase 3/7 activity at 40 uM after 24 hrs by luminescent assay relative to untreated control; format: functional; method in brief: as §3
[12] = system: K562; test: Induction of apoptosis in human K562 cells assessed as induction of caspase 3/7 activity at 40 uM after 48 hrs by luminescent assay relative to untreated control; format: functional; method in brief: as §3
[13] = system: Jurkat; test: Induction of apoptosis in human Jurkat cells assessed as induction of caspase 3/7 activity at 40 uM after 8 hrs by luminescent assay relative to untreated control; format: functional; method in brief: as §3
[14] = system: Jurkat; test: Induction of apoptosis in human Jurkat cells assessed as induction of caspase 3/7 activity at 40 uM after 24 hrs by luminescent assay relative to untreated control; format: functional; method in brief: as §3
[15] = system: U-937; test: Induction of apoptosis in human U937 cells assessed as induction of caspase 3/7 activity at 40 uM after 24 hrs by luminescent assay relative to untreated control; format: functional; method in brief: as §3
[16] = system: U-937; test: Induction of apoptosis in human U937 cells assessed as induction of caspase 3/7 activity at 40 uM after 48 hrs by luminescent assay relative to untreated control; format: functional; method in brief: as §3
[17] = biological target: T1, Nuclear factor NF-kappa-B complex (Homo sapiens) (UniProt Q00653+P19838+Q04206); test: Inhibition of TNFalpha-induced NF-kB pathway in human K562 cells assessed as inhibition of IL-8 release preincubated for 2 hrs before TNFalpha addition measured after 24 hrs by sandwich ELISA; format: cell-based
T1 sequence (P19838 whole entry, looked up): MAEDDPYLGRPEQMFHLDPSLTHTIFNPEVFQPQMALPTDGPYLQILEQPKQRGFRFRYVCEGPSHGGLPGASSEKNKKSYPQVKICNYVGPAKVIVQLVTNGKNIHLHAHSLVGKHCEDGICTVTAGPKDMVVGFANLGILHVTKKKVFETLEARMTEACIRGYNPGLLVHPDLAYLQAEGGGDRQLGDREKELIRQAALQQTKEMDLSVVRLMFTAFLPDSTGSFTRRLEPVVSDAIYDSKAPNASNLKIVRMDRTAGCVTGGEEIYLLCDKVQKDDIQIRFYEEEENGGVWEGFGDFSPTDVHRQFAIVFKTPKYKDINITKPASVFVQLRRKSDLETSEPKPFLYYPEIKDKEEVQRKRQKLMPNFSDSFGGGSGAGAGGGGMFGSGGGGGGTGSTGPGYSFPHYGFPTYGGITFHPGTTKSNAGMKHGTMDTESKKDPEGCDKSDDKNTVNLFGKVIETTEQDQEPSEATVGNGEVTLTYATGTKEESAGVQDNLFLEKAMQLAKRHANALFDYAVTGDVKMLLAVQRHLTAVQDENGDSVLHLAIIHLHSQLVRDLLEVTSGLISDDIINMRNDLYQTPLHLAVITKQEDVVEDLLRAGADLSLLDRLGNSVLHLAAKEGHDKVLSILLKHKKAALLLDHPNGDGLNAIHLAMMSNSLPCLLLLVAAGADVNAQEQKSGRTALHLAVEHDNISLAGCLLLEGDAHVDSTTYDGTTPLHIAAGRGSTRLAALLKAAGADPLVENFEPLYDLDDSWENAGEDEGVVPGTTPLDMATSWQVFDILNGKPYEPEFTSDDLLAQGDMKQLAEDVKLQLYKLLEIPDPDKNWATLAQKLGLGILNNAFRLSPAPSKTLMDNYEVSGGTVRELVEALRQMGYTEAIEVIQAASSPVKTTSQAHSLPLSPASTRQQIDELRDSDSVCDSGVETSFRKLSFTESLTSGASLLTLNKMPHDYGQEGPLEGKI
T1 sequence (Q00653 whole entry, looked up): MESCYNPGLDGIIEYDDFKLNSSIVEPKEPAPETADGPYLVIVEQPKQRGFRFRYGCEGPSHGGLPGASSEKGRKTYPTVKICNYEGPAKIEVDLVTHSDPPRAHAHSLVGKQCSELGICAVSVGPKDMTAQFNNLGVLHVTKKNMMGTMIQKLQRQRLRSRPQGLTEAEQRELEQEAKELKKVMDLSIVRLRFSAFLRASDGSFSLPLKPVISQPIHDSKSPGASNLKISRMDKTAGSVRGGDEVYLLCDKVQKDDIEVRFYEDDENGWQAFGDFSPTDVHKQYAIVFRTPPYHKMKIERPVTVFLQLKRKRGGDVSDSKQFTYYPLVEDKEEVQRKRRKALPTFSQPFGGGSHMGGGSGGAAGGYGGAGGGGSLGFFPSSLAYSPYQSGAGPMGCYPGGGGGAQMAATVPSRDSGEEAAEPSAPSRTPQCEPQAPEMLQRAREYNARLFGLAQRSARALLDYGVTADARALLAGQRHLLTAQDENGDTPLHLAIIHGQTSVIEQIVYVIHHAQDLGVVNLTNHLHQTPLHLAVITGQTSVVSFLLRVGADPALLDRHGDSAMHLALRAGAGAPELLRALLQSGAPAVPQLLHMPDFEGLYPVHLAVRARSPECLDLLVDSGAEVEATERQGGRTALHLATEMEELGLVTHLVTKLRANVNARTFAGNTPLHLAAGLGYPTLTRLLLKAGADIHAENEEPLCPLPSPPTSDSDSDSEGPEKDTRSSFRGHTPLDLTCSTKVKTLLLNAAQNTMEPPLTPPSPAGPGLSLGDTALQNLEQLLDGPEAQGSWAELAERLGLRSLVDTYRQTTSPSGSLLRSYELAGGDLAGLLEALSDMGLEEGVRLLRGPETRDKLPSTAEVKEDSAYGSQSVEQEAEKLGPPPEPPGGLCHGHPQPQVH
T1 sequence (Q04206 whole entry, looked up): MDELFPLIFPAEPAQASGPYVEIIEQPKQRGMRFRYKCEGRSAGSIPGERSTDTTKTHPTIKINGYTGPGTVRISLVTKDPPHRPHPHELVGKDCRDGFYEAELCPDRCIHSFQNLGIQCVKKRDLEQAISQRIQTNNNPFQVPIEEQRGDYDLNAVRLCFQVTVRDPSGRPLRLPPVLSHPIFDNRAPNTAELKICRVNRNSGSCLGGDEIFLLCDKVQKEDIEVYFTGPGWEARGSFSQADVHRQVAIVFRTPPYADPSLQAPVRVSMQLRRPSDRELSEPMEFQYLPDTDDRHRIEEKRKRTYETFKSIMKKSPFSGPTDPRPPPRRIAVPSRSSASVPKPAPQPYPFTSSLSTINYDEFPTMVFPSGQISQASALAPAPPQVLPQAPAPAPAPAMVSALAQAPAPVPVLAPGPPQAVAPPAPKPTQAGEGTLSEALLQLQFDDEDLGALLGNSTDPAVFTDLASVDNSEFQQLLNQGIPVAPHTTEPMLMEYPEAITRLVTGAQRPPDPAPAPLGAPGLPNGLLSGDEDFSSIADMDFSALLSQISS
Method in brief: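 K562 cells were pretreated 2 h with compound, then activated with TNFα 20 ng/mL for 22 h (24 h total). Supernatant IL-8 was quantified by sandwich ELISA: pre-coated anti-IL-8 wells for 2 h at room temperature, peroxidase-conjugated polyclonal anti-IL-8 for 60 min, then H2O2/TMB colorimetric development. Mean ± SD of three determinations.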

[18] = system: K562; test: Cytotoxicity against human K562 cells assessed as reduction in cell viability at 8.2 uM after 24 hrs by CellTiter-Glo luminescent assay; format: functional, cell-based
[19] = biological target: T1, Nuclear factor NF-kappa-B complex (Homo sapiens); test: Inhibition of TNFalpha-induced NF-kB transactivation in human K562 cells after 8 hrs by luciferase reporter gene assay
[20] = biological target: T1, Nuclear factor NF-kappa-B complex (Homo sapiens); test: Inhibition of TNFalpha-induced NF-kB transactivation in human K562 cells at 40 uM after 8 hrs by luciferase reporter gene assay
[21] = biological target: T1, Nuclear factor NF-kappa-B complex (Homo sapiens); test: Inhibition of TNFalpha-induced NF-kB pathway in human K562 cells after 8 hrs by luciferase reporter gene assay; format: cell-based
Method in brief: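 K562 cells were electroporated with an NF-κB-RE firefly luciferase reporter (5 µg) plus phRG-TK Renilla plasmid, then recovered 24 h in RPMI/10% FCS. Cells were resuspended at 1 × 10⁶/mL in RPMI/0.1% FCS, pretreated 2 h, then stimulated with TNFα 20 ng/mL for 6 h (8 h total). Dual-Glo firefly/Renilla ratio read at 22 °C; three independent experiments.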

[22] = system: K562; test: Cytotoxicity against human K562 cells assessed as reduction in cell viability at 40 uM after 24 hrs by CellTiter-Glo luminescent assay; format: functional; method in brief: as §2
[23] = system: K562; test: Cytotoxicity against human K562 cells after 72 hrs by CellTiter-Glo luminescent cell viability assay; format: functional, cell-based; conditions: K562, 72 h; method in brief: as §1

| Structure (SMILES) | IC50 [1] [µM] | Activity [3] [%] | Activity [4] | Fold change [5] | Fold change [6] | Activity [7] | Activity [8] | Activity [9] | Fold change [10] | Activity [11] | Activity [12] [%] | Activity [13] [%] | Activity [14] [%] | Activity [15] [%] | Activity [16] [%] | inhibition [19] | inhibition [20] | Activity [2] | also measured |
| --- | --- | --- | --- | --- | --- | --- | --- | --- | --- | --- | --- | --- | --- | --- | --- | --- | --- | --- | --- |
| CC1Cc2cnc3[nH]nc(N)c3c2-c2ccccc21 (stereo not given) | 36.5 | >50 | Active | 2.11 | 16.5 | inactive | inactive | inactive | 1.44 | 2.04 | 1.55 | 8.89 | 5.38 | 6.27 | 1.48 | Dose-dependent effect | Active | – | Activity [1]: Dose-dependent effect; IC50 ([2]; Homo sapiens, PBMC): 36.6 µM; inhibition [17]: Dose-dependent effect; Activity [18]: inactive |
| Cc1cnc2[nH]nc(N)c2c1-c1ccccc1 | 35 | >50 | Active | 1.44 | 1.73 | inactive | inactive | inactive | 1.26 | 3.62 | 2.9 | 1.27 | 1.31 | 5.87 | 4.35 | Dose-dependent effect | Active | Non-toxic | inhibition [21]: Active; Activity [22]: <50%; IC50 [23]: 35 µM |
| Nc1n[nH]c2ncc3c(c12)-c1ccccc1CC3 | 27.6 | >50 | Active | 2.05 | 11.7 | inactive | inactive | inactive | 1.37 | 2.5 | 2.23 | 2.86 | 2.73 | 5.84 | 1.74 | Dose-dependent effect | Active | Non-toxic | – |
